Compound activity as filed in PubChem.
DENV2 CPE rescue – protects cells from dengue virus 2 cytopathic effect; CPE inhibition, % at 9.99 µM; DENV2-infected cells, cytopathic effect rescue, plate reader; 1.7% of 350,000 active; in the data active = CPE inhibition above about 20%, passing the limit was not always enough; tested in BHK-21 cells;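 note: 0% = median of neutral control wells and 100% = median of positive control wells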
S100A4 inh HTS – inhibitors of human S100A4 binding to myosin IIA peptide. P26447. S100A4/TAMRA-MyoIIA peptide fluorescence polarization. inhibition, % at 10.7 µM. 0.14% of 360,000 active;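 active = mean inhibition of at least 70% across replicates, with every replicate also reaching that level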
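assay system = human S100A4 monomer with TAMRA-labelled myosin IIA peptide | also added = labelled myosin peptide probe, 5 nM | incubation = 5 min between mix addition and reading | control set = DMSO and TFP controls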
ERAP1 HTS inh – blocks human ERAP1 aminopeptidase activity | Q9NZ08 | recombinant ERAP1, Leu-AMC fluorescence, 60 min | 0.15% of 340,000 active | inhibition, % at 10.7 µM;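 active = mean replicate inhibition of at least 30%, or all replicates individually reaching that 30% level; inactive = mean below 30% and not every replicate reaching it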;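 note: 0% = neutral control wells and 100% = L-leucinethiol positive control wells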
Target sequence (Q9NZ08 whole entry, looked up): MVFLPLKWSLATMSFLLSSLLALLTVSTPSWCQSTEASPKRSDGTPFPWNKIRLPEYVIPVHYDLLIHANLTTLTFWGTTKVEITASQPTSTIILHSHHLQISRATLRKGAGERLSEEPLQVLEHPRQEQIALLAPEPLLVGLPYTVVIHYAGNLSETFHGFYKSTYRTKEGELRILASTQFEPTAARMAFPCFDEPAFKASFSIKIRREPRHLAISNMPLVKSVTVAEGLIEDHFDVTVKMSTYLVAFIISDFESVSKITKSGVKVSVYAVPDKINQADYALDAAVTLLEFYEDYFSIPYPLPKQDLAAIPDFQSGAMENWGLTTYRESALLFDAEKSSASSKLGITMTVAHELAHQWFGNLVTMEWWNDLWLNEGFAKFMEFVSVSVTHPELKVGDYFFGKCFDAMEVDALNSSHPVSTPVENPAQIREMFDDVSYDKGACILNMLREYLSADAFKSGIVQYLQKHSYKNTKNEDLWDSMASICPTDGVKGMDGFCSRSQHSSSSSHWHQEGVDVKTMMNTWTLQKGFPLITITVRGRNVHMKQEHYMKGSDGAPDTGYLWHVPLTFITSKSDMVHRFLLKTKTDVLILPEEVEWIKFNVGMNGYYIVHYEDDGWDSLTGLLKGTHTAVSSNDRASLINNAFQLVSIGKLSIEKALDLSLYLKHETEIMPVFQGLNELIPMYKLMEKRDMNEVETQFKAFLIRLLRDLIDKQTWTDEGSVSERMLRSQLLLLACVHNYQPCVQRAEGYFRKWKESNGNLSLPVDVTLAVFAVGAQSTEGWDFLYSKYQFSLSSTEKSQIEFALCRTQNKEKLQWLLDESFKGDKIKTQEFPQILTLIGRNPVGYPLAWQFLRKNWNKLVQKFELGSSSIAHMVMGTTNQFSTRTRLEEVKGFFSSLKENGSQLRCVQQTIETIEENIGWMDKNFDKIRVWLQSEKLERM
CAL PDZ FP-1 – CAL PDZ (human) peptide binding inhibition; purified CAL PDZ, TMR-peptide fluorescence polarization, 1 h; AID 602252; inhibition, % at 24.9 µM; 0.92% of 300,000 active;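 active = mean inhibition of at least 30% with at least half of replicates also reaching 30%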;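 note: 0% = DMSO neutral control and 100% = excess unlabeled competitor peptide PRC23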
CAL PDZ FP-2 – blocks peptide binding to human CAL PDZ domain. Q9HD26. purified CAL PDZ, TMR-peptide fluorescence polarization, 1 h. inhibition, % at 20 µM. 0.02% of 330,000 active. AID 504414;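 active = highest replicate inhibition of at least 40%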;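 note: plate controls were DMSO neutral control wells for no effect and unlabeled competitor peptide control wells for full effect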
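Material – purified CerCALP PDZ construct · Detection – FP readout, S and P plane fluorescence · Measure – percent inhibition from loss of millipolarization · Controls – unlabelled peptide for full inhibition, DMSO wells as neutral · Probe or stimulus – TMR-labelled reporter peptide T*-PRC34 bound in PDZ groove · Times – 1 h at RT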
SIRT5 inh – sirtuin-5 (human) deacylase inhibition; AID 652115; Purified SirT5, succinyl-peptide AMC, trypsin-coupled fluorescence; Q9NXA8; 1.1% of 330,000 active; inhibition, % at 15 µM; in the data active = inhibition above about 15%
Starred values were filed as active, the others as inactive. A selection: hits, their analogues and other compounds. The true share with any hit is near 2.9%.

For Cc1nc(C(F)(F)F)ccc1C(=O)N1CCC1(C)C(=O)NS(=O)(=O)c1ccc(Cl)cc1 (stereo unspecified) the results were DENV2 CPE rescue 8, S100A4 inh HTS -2, ERAP1 HTS inh 2 and SIRT5 inh 6.
CCOP(=O)(OCC)C1NC(=O)N(c2ccccc2)C1=O (stereo unspecified) was read as DENV2 CPE rescue -2, S100A4 inh HTS -1, ERAP1 HTS inh 1, CAL PDZ FP-1 5, CAL PDZ FP-2 1 and SIRT5 inh 30*.
CCN(C[C@H]1[C@H](c2ccccc2)[C@H](CO)N1CC1CC1)C(=O)c1ccccn1 was read as DENV2 CPE rescue 5, S100A4 inh HTS -11, ERAP1 HTS inh -5 and SIRT5 inh -2.
Screening COC(=O)C1(C(F)(F)F)N=C(N(C)C)OC(N(C)C)=N1 returned CAL PDZ FP-1 42* and CAL PDZ FP-2 -2.
`O=C(c1cccnc1)N1C[C@H]2[C@@H](c3ccccc31)[C@H](CO)N2C(=O)CN1CCOCC1` gave DENV2 CPE rescue 4, S100A4 inh HTS 9 and SIRT5 inh -1.
`Cc1ccc(C(=O)N2[C@@H]3CN(C)C(=O)[C@@]2(Cc2ccccc2)[C@H]2C(=O)N(Cc4ccccc4)C(=O)[C@@H]32)cc1` gave DENV2 CPE rescue 2, S100A4 inh HTS -4, ERAP1 HTS inh 1, CAL PDZ FP-1 0, CAL PDZ FP-2 -2 and SIRT5 inh -8.
CCC(=O)N1[C@H](CO)[C@@H](c2ccccc2)C12CN(Cc1nccs1)C2 was read as DENV2 CPE rescue 73*, S100A4 inh HTS 2, ERAP1 HTS inh 2 and SIRT5 inh -5.
`O=C(c1ccccc1)N1CC(=O)N2[C@H](CO)[C@@H](c3ccc(C#Cc4ccccc4)cc3)[C@@H]2C1` gave DENV2 CPE rescue 21*, S100A4 inh HTS -5, ERAP1 HTS inh 1 and SIRT5 inh 5.
For Cc1onc(-c2ccccc2)c1C(=O)c1c[nH]c(C(=O)NCc2ccncc2)c1 the results were DENV2 CPE rescue 3, S100A4 inh HTS 2, ERAP1 HTS inh 2, CAL PDZ FP-1 2, CAL PDZ FP-2 -2 and SIRT5 inh -4.
Screening CCCN1C[C@H](C)[C@H](OC)CN(C)C(=O)c2ccc(NC(=O)Nc3cccc(F)c3)cc2OC[C@H]1C returned DENV2 CPE rescue 25*, S100A4 inh HTS -7, ERAP1 HTS inh 1 and SIRT5 inh 7.
`CC(=O)Nc1ccc(S(=O)(=O)NC(CC(=O)NCCC2=CCCCC2)C(C)C)cc1` (stereo unspecified) gave CAL PDZ FP-1 45* and CAL PDZ FP-2 0.
`Cc1ccc(S(=O)(=O)CCc2nnc(N)s2)cc1C` gave CAL PDZ FP-1 2 and CAL PDZ FP-2 -1.
Screening Cc1cc(C(=O)CSc2nnnn2C)c(C)n1CCc1ccc(F)cc1 returned CAL PDZ FP-1 39* and CAL PDZ FP-2 -2.
C[n+]1ccc(/C=C/c2c[nH]c3ccc(F)cc23)cc1 was read as DENV2 CPE rescue 2, S100A4 inh HTS -1, ERAP1 HTS inh 4, CAL PDZ FP-1 -3, CAL PDZ FP-2 1 and SIRT5 inh 26*.
Nc1c2ccccc2nc2ccccc12 was read as DENV2 CPE rescue 3, S100A4 inh HTS -1, ERAP1 HTS inh 61*, CAL PDZ FP-1 -5, CAL PDZ FP-2 -5 and SIRT5 inh -35.
`Cc1ccc(S(=O)(=O)N(C)C[C@H]2Oc3ccc(NC(=O)Nc4c(C)noc4C)cc3C(=O)N([C@H](C)CO)C[C@@H]2C)cc1` gave DENV2 CPE rescue -5, S100A4 inh HTS -61, ERAP1 HTS inh -6 and SIRT5 inh 14.
`O=C(C[C@@H]1C[C@H]2c3cc(NC(=O)C4CCC4)ccc3O[C@H]2[C@H](CO)O1)NCCN1CCCCC1` gave DENV2 CPE rescue 26*, S100A4 inh HTS -50, ERAP1 HTS inh 1 and SIRT5 inh 3.
CCCNC(=O)N[C@@H]1CC[C@H](CCn2cc(C3CCCCC3)nn2)O[C@@H]1CO was read as DENV2 CPE rescue 5, S100A4 inh HTS 1, ERAP1 HTS inh 4 and SIRT5 inh 17*.
`O=C(CNS(=O)(=O)c1ccc([N+](=O)[O-])cc1)N/N=C/c1ccc(O)cc1O` gave DENV2 CPE rescue 1, S100A4 inh HTS 47, ERAP1 HTS inh 1, CAL PDZ FP-1 34* and SIRT5 inh -5.
For COc1ccc(NC2CCCN(C(=O)CCOc3ccccc3)C2)cc1 (stereo unspecified) the results were DENV2 CPE rescue 1, S100A4 inh HTS -1, ERAP1 HTS inh -2, CAL PDZ FP-1 -5, CAL PDZ FP-2 -1 and SIRT5 inh 3.
`CNS(=O)(=O)c1cccc(C(=O)OCC(=O)Nc2ccc(Cl)cn2)c1` gave DENV2 CPE rescue 2, S100A4 inh HTS -6, ERAP1 HTS inh 2, CAL PDZ FP-1 -15, CAL PDZ FP-2 0 and SIRT5 inh -4.
`Cc1noc(C)c1COC(=O)C(c1ccccc1)c1ccccc1` gave DENV2 CPE rescue 4, S100A4 inh HTS -9, ERAP1 HTS inh 1, CAL PDZ FP-1 -6, CAL PDZ FP-2 -1 and SIRT5 inh 16*.
`COc1ccccc1NC(=O)N1CCCCN2[C@H](CO)[C@H](c3ccc(-c4cccc(C#N)c4)cc3)[C@H]2C1` gave DENV2 CPE rescue -25, S100A4 inh HTS -20, ERAP1 HTS inh 0 and SIRT5 inh -3.
For COc1ccc(NC(=O)c2cccnc2N2CCCC2)cc1 the results were DENV2 CPE rescue -1, S100A4 inh HTS -6, ERAP1 HTS inh 1, CAL PDZ FP-2 1 and SIRT5 inh 19*.
COc1ccccc1C(CC(=O)c1ccccc1)CC(=O)c1ccccc1 was read as DENV2 CPE rescue -7, S100A4 inh HTS 1, ERAP1 HTS inh 5, CAL PDZ FP-1 -2, CAL PDZ FP-2 -1 and SIRT5 inh 3.
`COc1ccc(-c2cn(CC(=O)N3CCN(C)CC3)nn2)cc1OC` gave DENV2 CPE rescue 9, S100A4 inh HTS 3, ERAP1 HTS inh 1 and SIRT5 inh -1.
